One assay deals with CBFβ-Runx. To be noted: ref [44]; cited from earlier work.
Assay [1] deals with Runt domain - CBFβ interaction (Homo sapiens, UniProt Q01196). As to the kind of experiment: FRET assay of Cerulean-Runt domain and Venus-CBFβ binding. Summed up:
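Purified Cerulean-Runt domain and Venus-CBFβ fusion proteins were used in a competition FRET format. Test compounds displace CBFβ binding to the Runt domain. Initial screening of compounds was at 200 µM.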

A further assay deals with Jurkat. Briefly: MTT cell viability assay, Jurkat. Format: cell-based, human. The settings on record: 48 hours. Summed up: (§1)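 Leukemia cell lines were treated with test compound, with DMSO vehicle and staurosporine positive-control arms, and viability was read by MTT. Mean of triplicates ± SD, two independent experiments. One-way ANOVA excluding staurosporine, then Dunnett's test against DMSO-treated cells (P ≤ 0.05).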

Assay [2] has as its system Kasumi-1 cells. As to the kind of experiment: DAPI flow cytometry of dead/live Kasumi-1 cells. To be noted: 48 hours in culture. Format: cell-based, human. In general terms: A flow cytometer gives signals particle by particle.
Assay [3] relates to AML1-ETO9a + NRas^G12D AML cells. Briefly: CFU-C assay, murine AML1-ETO9a + NRasG12D AML cells. Format: cell-based, mouse. The settings on record: methylcellulose, colonies counted 7 days after plating. Summed up: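 Leukemic cells came from a secondary recipient of spleen cells. The primary recipient had received fetal liver cells transduced with AML1-ETO9a and NRasG12D retroviruses. 20,000 cells were plated in methylcellulose with various test compound concentrations (DMSO final 0.2%). Colonies were counted at day 7. Triplicates per concentration, two experiments, SD. One-way ANOVA with Dunnett's test versus DMSO.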

A further assay deals with 8946 T-ALL cell line. Briefly: MTT cell viability assay, 8946. Format: cell-based, murine. To be noted: 48 hours. Summed up:
as §1
A general note: Tetrazolium assays rely on reduction of a dye to a coloured formazan, in cell work by metabolically active cells.

The subject of assay [4] is Kasumi-1 cells. As to the kind of experiment: MTT cell viability assay, Kasumi-1. Format: cell-based, human. To be noted: 48 hours in culture. Summed up: as §1
In a further assay the test system is 720 T-ALL cell line. As to the kind of experiment: MTT cell viability assay, 720 T-ALL. Format: cell-based, mouse. To be noted: 48 hours. Summed up: as §1
Assay [5] relates to normal mouse bone marrow cells. Briefly: CFU-C assay, normal mouse bone marrow cells. To be noted: methylcellulose, colonies counted 7 days after plating. It counts as cell-based.
The test system of a further assay is Cerulean-Runt domain. As to the kind of experiment: Saturation transfer difference. It counts as binding. The settings on record: STD NMR.
The test system of assay [6] is hematopoietic stem and progenitor cell (HSPC) formation in zebrafish embryos. Briefly: HSPC formation in zebrafish embryos. It counts as in vivo.
Assay [7] concerns normal bone marrow mononuclear cells (BM-MNCs). Briefly: CFU-C assay, normal human bone marrow mononuclear cells. Format: cell-based. To be noted: methylcellulose, colonies counted 14 days after plating.
In a further assay the test system is 720 T-ALL cells. Briefly: qPCR gene expression in 720 T-ALL cells. It counts as cell-based, mouse. The settings on record: 720 T-ALL cells treated for 16 hours. Summed up:
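720 T-ALL cells were exposed to test compound for 16 h and transcript levels quantified by qPCR relative to DMSO-treated cells. Triplicate means ± SD, two experiments. One-way ANOVA with Dunnett's comparison against DMSO.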
On the technique in general: Quantitative PCR measures a nucleic acid by following its amplification.

Assay [8] has as its system t(8;21) positive human AML samples. As to the kind of experiment: CFU-C assay, primary human t. Format: cell-based. To be noted: five samples, methylcellulose, colonies counted 14 days after plating. Summed up: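 Primary AML specimens (pheresis or bone marrow mononuclear cells) were plated in methylcellulose with various test compound concentrations. Colonies were scored 14 days after plating. Triplicate cultures per concentration, two experiments. Significance versus DMSO by one-way ANOVA with Dunnett's multiple-comparison test.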

“Also recorded” adds a separate entry of the source.

Sequence of Runt domain - CBFβ interaction (Q01196 50-178 limits assumed): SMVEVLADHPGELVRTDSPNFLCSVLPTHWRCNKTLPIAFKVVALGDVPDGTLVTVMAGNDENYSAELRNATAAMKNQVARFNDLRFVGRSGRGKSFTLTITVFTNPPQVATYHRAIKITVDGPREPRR

Take `O=C1CN=C(c2ccc[nH]2)c2cc(Cl)ccc2N1` [Ro5-3335]: in the assay on CBFβ-Runx, the “inhibitor of CBFβ-Runx” value is “inhibitor of CBFβ-Runx”.
In assay [1], `Sc1nnc(-c2ccccc2)s1` [4b, 5-phenyl-1,3,4-thiadiazole-2(3H)-thione] had an IC50 of 11 ± 1.3 µM.
On to `CSc1nnc(-c2ccccc2F)s1` [6a, 2-(2-fluorophenyl)-5-(methylthio)-1,3,4-thiadiazole], for which the “activity in the FRET assay” value in [1] (Cerulean-Runt domain and Venus-CBFβ at 100 nM) is recorded as “complete loss of activity”.
For the molecule `S=c1[nH]nc(-c2ccc(-c3cccc(Cl)c3)o2)s1` [AI-8–45], the “growth of Jurkat cells (MTT)” value with Jurkat is “significantly reduced the growth; also recorded: inhibit proliferation”. In addition, the “percentage of DAPI-positive dead cells” value in the assay with Kasumi-1 cells [2] is “statistically significant and dose-dependent increase”. In addition, the “colony formation of AML1-ETO9a + NRasG12D AML cells” value in [3] is given as “significantly reduced colony formation”. Also, the “growth of 8946 T-ALL cells (MTT)” value in the assay on 8946 T-ALL cell line is given as “significantly reduced the growth; also recorded: inhibit proliferation”. In the assay on Kasumi-1 cells [4], the “growth of Kasumi-1 cells (MTT)” value is reported as “significantly reduced the growth; also recorded: inhibit proliferation”. For the same molecule, the “growth of 720 T-ALL cells (MTT)” value in the assay with 720 T-ALL cell line is “significantly reduced the growth; also recorded: inhibit proliferation”. Further, in assay [5], the “colony formation by normal mouse bone marrow cells” value is reported as “Neither AI-8–45 nor AI-9–54 had any effect”. Further, the “saturation transfer effect / binding to Runt domain” value in the assay with Cerulean-Runt domain is “in close contact with the protein”. For the same molecule, the “Flk1:dsRed+Myb:Gfp+ HSPCs in the VDA at 36 hpf” value in assay [6] (Tg(kdrl:dsred;cmyb:egfp) embryos, 2.5 µM, 12 to 36 hpf, flow cytometry) is “decreased”. Also, the “number of CD41:Gfp+ HSPCs in the CHT at 48 hpf” value in [6] (Tg(−6.0itga2b:egfp) embryos, treated 18 to 48 hpf, compared to AI-7–54 treated controls) is “decreased”. The “colony numbers of normal bone marrow mononuclear cells” value in assay [7] is given as “but not that of normal bone marrow mononuclear cells”. Also, in the assay with 720 T-ALL cells, the “expression of Deptor, Cdkn1a, Dhcr24, Cebpa, Csf1r (qPCR)” value was “affected”. Further, in assay [8], the “colony numbers of t(8;21) positive human AML samples” value is given as “significantly reduced the colony numbers”.

The IC50 is the concentration needed to halve the response being measured. The low end stands for greater potency in that assay, the high end for weaker potency in that assay.
